In brackets after ≈: the same amount, converted by molar mass.
What was measured:
[1] = 1-octanol-aqueous phosphate buffer distribution coefficient, log D of the compound at pH 7.4 after 30 mins by shake-flask method; assay type: physicochemical
Procedure, shortened: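 Partition of compound between 1-octanol and aqueous phosphate buffer, pH 7.4.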

Mus musculus = test: Antidiabetic activity in C57BL6/JAX mouse assessed as reduction in blood glucose AUC at 50 mg/kg administered 30 mins prior to glucose challenge measured up to 90 mins by OGTT relative to control; assay type: functional; parameters: scale not given: the % may be the effect or the level left
Procedure, shortened: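 C57BL6/JAX mice given compound at 50 mg/kg, 30 min before a 2 g/kg oral glucose load. Blood glucose followed to 90 min. Value is the % reduction in blood glucose AUC.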

[2] = AUC in rat at 2 mg/kg, iv and 5 mg/kg, po; assay type: ADME, organism-based; settings: plasma
Procedure, shortened: (§1)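 Rats dosed at 2 mg/kg IV in 5% DMSO:95% hydroxypropyl beta cyclodextrin, and at 5 mg/kg orally as a 0.1% pluronic F127 suspension, both at 5 mL/kg.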

[3] = Half life in rat at 2 mg/kg, iv; assay type: ADME, organism-based; parameters: dose 2 mg/kg, route intravenous; settings: in vivo; procedure, shortened: as §1
[4] = Plasma clearance in rat at 2 mg/kg, iv and 5 mg/kg, po; assay type: ADME, organism-based; procedure, shortened: as §1
[5] = Apparent permeability from apical to basolateral side in MDCK cells at 10 uM; assay type: ADME, cell-based, Canis lupus familiaris; settings: dog
Procedure, shortened: (§2)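 Compound incubated at 10 µM with cultured MDCK epithelial cells. Apparent permeability measured in both directions, A-B and B-A.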

[6] = Oral bioavailability in rat at 5 mg/kg; assay type: ADME, organism-based; settings: in vivo; procedure, shortened: as §1
[7] = Volume of distribution at steady state in rat at 2 mg/kg, iv and 5 mg/kg, po; assay type: ADME, organism-based; settings: in vivo, read-out: Vdss; procedure, shortened: as §1
[8] = Half life in rat at 5 mg/kg, po; assay type: ADME, organism-based; parameters: dose 5 mg/kg, route oral; settings: in vivo; procedure, shortened: as §1
[9] = Intrinsic clearance in rat hepatocytes measured per 10^6 cells; assay type: ADME, cell-based, Hepatocyte; settings: read-out: CLH
[10] = Apparent permeability from basolateral to apical side in MDCK cells at 10 uM; assay type: ADME, cell-based, Canis lupus familiaris; settings: dog; procedure, shortened: as §2
[11] = target: T1, Glucose-dependent insulinotropic receptor (Mus musculus, UniProt Q7TQP3); test: Displacement of [3H]-N-(2-fluoro-4-methylsulfonyl-phenyl)-6-[4-(3-isopropyl-1,2,4-oxadiazol-5-yl)-1-piperidyl]-5-nitro-pyrimidin-4-amine from mouse GPR119 overexpressed in baculovirus infected Sf21 cell membranes after 120 mins by scintillation counting analysis
T1 sequence (Q7TQP3 whole entry): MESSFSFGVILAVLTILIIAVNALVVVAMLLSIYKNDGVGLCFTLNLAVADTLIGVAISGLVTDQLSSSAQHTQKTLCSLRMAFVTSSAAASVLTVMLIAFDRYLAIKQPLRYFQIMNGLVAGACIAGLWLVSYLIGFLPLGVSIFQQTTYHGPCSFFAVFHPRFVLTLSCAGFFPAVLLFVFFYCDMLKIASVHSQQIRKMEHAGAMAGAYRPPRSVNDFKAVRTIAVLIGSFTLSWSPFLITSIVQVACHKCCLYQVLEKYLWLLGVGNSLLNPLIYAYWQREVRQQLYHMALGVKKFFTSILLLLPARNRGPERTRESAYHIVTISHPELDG

[12] = target: T2, Glucose-dependent insulinotropic receptor (Homo sapiens, UniProt Q8TDV5); test: Displacement of [3H]-N-(2-fluoro-4-methylsulfonyl-phenyl)-6-[4-(3-isopropyl-1,2,4-oxadiazol-5-yl)-1-piperidyl]-5-nitro-pyrimidin-4-amine from human GPR119 overexpressed in baculovirus infected Sf21 cell membranes after 120 mins by scintillation counting analysis
T2 sequence (Q8TDV5 whole entry): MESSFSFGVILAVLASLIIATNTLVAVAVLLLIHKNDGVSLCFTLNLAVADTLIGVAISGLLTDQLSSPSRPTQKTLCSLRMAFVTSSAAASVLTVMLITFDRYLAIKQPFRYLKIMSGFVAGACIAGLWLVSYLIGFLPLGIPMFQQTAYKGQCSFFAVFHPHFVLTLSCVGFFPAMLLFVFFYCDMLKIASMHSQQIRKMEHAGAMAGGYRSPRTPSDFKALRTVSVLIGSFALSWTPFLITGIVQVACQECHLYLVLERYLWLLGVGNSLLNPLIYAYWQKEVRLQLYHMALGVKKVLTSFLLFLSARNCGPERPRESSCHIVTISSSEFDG

[13] = target: T2, Glucose-dependent insulinotropic receptor; test: Agonist activity at human GPR119 overexpressed in HEK293S cells assessed as change in cAMP level after 45 mins by HTRF assay; assay type: functional, cell-based
[14] = target: T1, Glucose-dependent insulinotropic receptor; test: Agonist activity at mouse GPR119 overexpressed in HEK293S cells assessed as change in cAMP level after 45 mins by HTRF assay; assay type: functional, cell-based
Cytochrome P450 2C19 = Cytochrome P450 2C19 (Homo sapiens, UniProt P33261); test: Inhibition of CYP2C19 (unknown origin); assay type: ADME
Cytochrome P450 3A4 = Cytochrome P450 3A4 (Homo sapiens, UniProt P08684); test: Inhibition of CYP3A4 (unknown origin); assay type: ADME
Cytochrome P450 1A2 = target: T3, Cytochrome P450 1A2 (Homo sapiens, UniProt P05177); test: Inhibition of CYP1A2 (unknown origin); assay type: ADME
T3 sequence (P05177 whole entry): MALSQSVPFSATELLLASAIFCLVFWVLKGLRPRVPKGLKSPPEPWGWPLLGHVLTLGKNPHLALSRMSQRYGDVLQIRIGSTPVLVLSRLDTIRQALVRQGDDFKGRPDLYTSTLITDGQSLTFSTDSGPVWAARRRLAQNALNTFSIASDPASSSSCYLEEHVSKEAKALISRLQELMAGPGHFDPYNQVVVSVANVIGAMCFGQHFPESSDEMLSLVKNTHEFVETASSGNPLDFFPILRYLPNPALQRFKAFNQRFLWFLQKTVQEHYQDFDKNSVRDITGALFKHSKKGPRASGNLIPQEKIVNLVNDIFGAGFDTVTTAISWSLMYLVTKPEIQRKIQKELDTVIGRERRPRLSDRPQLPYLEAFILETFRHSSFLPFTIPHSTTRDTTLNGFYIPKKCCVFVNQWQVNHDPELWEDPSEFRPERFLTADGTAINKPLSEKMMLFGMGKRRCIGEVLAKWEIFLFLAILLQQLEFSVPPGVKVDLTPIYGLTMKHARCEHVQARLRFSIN

[15] = Fraction unbound in rat plasma by equilibrium dialysis method; assay type: ADME, cell-free
[16] = target: Voltage-gated inwardly rectifying potassium channel KCNH2 (Homo sapiens, UniProt Q12809); test: Inhibition of human ERG by IonWorks assay
[17] = Fraction unbound in mouse plasma by equilibrium dialysis method; assay type: ADME, cell-free
Cytochrome P450 2D6 = Cytochrome P450 2D6 (Homo sapiens, UniProt P10635); test: Inhibition of CYP2D6 (unknown origin); assay type: ADME
Cytochrome P450 2C9 = Cytochrome P450 2C9 (Homo sapiens, UniProt P11712); test: Inhibition of CYP2C9 (unknown origin); assay type: ADME
[18] = Aqueous solubility of the compound in phosphate buffer at pH 7.4 at 25 degC after 24 hrs by LC-UV analysis; assay type: physicochemical

Chain of Cytochrome P450 3A4 (P08684 whole entry): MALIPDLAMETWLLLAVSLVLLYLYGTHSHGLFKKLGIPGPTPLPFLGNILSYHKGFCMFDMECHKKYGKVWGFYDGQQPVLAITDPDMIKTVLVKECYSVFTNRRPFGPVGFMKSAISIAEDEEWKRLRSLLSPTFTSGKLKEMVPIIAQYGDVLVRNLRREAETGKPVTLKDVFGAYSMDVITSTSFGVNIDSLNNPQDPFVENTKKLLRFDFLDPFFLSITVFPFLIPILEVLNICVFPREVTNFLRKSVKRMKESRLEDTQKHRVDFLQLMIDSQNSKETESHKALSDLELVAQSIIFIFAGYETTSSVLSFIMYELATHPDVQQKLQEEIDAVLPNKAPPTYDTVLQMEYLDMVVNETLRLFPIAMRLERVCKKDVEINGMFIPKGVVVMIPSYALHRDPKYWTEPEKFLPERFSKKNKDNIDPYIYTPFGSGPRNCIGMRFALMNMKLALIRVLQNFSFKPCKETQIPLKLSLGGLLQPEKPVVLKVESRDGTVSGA
Chain of Cytochrome P450 2D6 (P10635 whole entry): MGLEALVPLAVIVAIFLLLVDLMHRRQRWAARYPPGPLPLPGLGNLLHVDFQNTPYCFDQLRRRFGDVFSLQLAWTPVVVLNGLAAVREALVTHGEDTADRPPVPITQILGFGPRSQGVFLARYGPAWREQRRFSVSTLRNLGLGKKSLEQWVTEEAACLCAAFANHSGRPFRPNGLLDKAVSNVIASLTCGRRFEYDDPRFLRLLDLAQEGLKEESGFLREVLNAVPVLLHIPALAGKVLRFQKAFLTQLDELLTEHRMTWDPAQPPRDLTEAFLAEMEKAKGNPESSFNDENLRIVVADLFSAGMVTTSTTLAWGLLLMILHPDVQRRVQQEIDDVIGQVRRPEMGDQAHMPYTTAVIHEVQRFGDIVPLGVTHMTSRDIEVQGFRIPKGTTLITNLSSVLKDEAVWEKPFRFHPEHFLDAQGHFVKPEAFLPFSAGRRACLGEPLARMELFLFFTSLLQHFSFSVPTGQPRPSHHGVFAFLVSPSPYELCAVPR
Chain of Cytochrome P450 2C19 (P33261 whole entry): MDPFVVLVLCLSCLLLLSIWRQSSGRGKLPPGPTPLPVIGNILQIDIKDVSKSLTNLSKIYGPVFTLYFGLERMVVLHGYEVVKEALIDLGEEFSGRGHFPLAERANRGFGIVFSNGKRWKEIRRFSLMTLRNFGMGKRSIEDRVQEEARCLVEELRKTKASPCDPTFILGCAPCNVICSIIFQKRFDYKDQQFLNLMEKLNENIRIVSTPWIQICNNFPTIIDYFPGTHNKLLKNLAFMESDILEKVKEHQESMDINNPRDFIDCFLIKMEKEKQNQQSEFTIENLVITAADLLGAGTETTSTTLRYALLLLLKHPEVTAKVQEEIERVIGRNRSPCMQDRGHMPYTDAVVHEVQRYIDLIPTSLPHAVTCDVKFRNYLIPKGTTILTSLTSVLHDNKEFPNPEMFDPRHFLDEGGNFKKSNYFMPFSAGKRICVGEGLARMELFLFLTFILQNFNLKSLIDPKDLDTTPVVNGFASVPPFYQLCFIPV
Chain of Cytochrome P450 2C9 (P11712 whole entry): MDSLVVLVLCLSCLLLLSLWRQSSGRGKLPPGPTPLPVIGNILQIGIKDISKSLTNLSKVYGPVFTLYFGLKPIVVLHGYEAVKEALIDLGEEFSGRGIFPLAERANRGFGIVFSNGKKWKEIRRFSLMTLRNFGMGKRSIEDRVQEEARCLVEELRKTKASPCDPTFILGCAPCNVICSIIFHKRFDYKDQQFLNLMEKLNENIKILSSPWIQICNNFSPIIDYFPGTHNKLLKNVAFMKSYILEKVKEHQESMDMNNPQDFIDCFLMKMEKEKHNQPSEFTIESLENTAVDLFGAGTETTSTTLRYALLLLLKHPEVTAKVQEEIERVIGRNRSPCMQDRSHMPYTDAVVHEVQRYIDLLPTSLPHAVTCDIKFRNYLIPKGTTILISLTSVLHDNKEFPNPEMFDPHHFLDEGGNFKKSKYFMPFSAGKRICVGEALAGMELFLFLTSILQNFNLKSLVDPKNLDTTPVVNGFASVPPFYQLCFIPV
Chain of Voltage-gated inwardly rectifying potassium channel KCNH2 (Q12809 whole entry): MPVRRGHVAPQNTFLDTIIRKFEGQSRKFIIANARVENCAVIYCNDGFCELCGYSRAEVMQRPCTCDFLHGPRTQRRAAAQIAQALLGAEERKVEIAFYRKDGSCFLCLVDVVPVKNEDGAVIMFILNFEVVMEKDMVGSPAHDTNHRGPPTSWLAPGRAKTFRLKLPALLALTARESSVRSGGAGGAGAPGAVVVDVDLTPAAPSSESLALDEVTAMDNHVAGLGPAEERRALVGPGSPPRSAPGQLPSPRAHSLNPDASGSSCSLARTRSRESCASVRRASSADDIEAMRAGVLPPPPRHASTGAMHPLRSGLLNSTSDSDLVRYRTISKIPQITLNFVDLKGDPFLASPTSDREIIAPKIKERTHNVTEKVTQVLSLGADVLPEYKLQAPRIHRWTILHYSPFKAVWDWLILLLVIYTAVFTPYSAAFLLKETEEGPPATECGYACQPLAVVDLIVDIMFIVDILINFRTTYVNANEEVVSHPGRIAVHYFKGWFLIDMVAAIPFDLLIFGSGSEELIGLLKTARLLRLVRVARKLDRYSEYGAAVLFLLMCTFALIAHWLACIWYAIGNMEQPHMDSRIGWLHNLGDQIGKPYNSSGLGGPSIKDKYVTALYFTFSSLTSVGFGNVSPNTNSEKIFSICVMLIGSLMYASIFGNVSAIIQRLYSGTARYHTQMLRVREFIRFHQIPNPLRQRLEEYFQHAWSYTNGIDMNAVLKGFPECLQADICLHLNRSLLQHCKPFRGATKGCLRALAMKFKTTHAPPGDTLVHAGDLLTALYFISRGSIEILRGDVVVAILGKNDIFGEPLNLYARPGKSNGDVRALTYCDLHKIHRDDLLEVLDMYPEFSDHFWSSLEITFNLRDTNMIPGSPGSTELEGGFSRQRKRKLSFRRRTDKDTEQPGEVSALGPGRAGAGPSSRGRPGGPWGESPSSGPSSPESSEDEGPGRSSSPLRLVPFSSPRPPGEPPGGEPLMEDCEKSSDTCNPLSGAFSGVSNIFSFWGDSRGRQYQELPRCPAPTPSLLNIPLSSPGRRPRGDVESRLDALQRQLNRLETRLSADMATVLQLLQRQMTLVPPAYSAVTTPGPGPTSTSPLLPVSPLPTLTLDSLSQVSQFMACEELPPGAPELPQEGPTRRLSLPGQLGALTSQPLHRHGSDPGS

## C[C@@H]1CN(C(=O)OCC(F)(F)F)CCN1c1ncc(OCc2ccncc2C#N)cn1
[1]
  logD at 0.5 h: 3
Mus musculus
  Activity: 10%
[2]
  AUC: 3.2 µM·h
[3]
  half-life: 1.4 h
[4]
  clearance: 14 mL/min/kg
[5]
  Papp A→B at 10 µM: 19 ×10⁻⁶ cm/s
[6]
  bioavailability: 27%
[7]
  Vd: 1.1 L/kg
[8]
  half-life: 2.2 h
[9]
  hepatocyte CLint: 27 µL/min/1e6 cells
[10]
  Papp B→A at 10 µM: 10 ×10⁻⁶ cm/s

## CC(C)(C)OC(=O)N1CC2CCC(C1)N2c1ncc(OCc2ccc(S(C)(=O)=O)cc2)cn1
[11]
  IC50: 72 nM
[12]
  IC50: 92 nM
[13]
  EC50: 79 nM

## CC(C)(C)OC(=O)N1C2CCC1CN(c1ncc(OCc3ccc(S(C)(=O)=O)cc3)cn1)C2
[11]
  IC50: 5 nM
[12]
  IC50: 3 nM
[13]
  EC50: 11 nM

## CC(C)(C)OC(=O)N1C2CCC1CN(c1ncc(OCc3ccncc3C#N)cn1)C2
[11]
  IC50: 9 nM
[12]
  IC50: 1 nM
[13]
  EC50: 4 nM

## N#Cc1cnccc1COc1cnc(N2CCN(C(=O)OC3CC(F)(F)C3(F)F)CC2)nc1 (configuration not stated)
[11]
  IC50: 758 nM
Mus musculus
  Activity: 30%
[14]
  EC50: 252 nM
[12]
  IC50: 25 nM
[13]
  EC50: 20 nM

## C[C@@H]1CN(C(=O)OC2CC(F)(F)C2(F)F)CCN1c1ncc(OCc2ccncc2C#N)cn1 (some centres not stated)
[11]
  IC50: 694 nM
[14]
  EC50: 84 nM
[12]
  IC50: 6 nM
[13]
  EC50: 6 nM

## N#Cc1cnccc1COc1cnc(N2CC3CCC(C2)N3C(=O)OC2CC(F)(F)C2(F)F)nc1 (configuration not stated)
[11]
  IC50: 65 nM
Mus musculus
  Activity: 3%
[12]
  IC50: 9 nM
[13]
  EC50: 7 nM

## N#Cc1cnccc1COc1cnc(N2CCN(C(=O)OCC(F)(F)F)CC2)nc1
[1]
  logD at 0.5 h: 3
[11]
  IC50: 4990 nM
Cytochrome P450 2C19
  IC50: > 30000 nM
Mus musculus
  Activity: 21%
[2]
  AUC: 4 µM·h
[3]
  half-life: 3.9 h
[4]
  clearance: 22 mL/min/kg
Cytochrome P450 3A4
  IC50: > 30000 nM
[5]
  Papp A→B at 10 µM: 32 ×10⁻⁶ cm/s
[6]
  bioavailability: 48%
Cytochrome P450 1A2
  IC50: > 30000 nM
[7]
  Vd: 5.3 L/kg
[14]
  EC50: 698 nM
[15]
  fraction unbound: 0.051
[12]
  IC50: 18 nM
[8]
  half-life: 2.1 h
[13]
  EC50: 47 nM
[16]
  IC50: 10000 nM
[17]
  fraction unbound: 0.094
[9]
  hepatocyte CLint: 12 µL/min/1e6 cells
Cytochrome P450 2D6
  IC50: > 30000 nM
Cytochrome P450 2C9
  IC50: > 30000 nM
[18]
  solubility at 24 h: 3.3 µM (≈ 1.39 µg/mL)

## N#Cc1cnccc1COc1cnc(N2CC3CCC(C2)N3C(=O)OCC(F)(F)F)nc1
[1]
  logD at 0.5 h: 3
[11]
  IC50: 104 nM
Cytochrome P450 2C19
  IC50: > 30000 nM
Mus musculus
  Activity: 6%
[2]
  AUC: 2.1 µM·h
[3]
  half-life: 1.7 h
[4]
  clearance: 11 mL/min/kg
Cytochrome P450 3A4
  IC50: > 30000 nM
[5]
  Papp A→B at 10 µM: 25 ×10⁻⁶ cm/s
[6]
  bioavailability: 17%
Cytochrome P450 1A2
  IC50: > 30000 nM
[7]
  Vd: 1 L/kg
[14]
  EC50: 20 nM
[15]
  fraction unbound: 0.065
[12]
  IC50: 8 nM
[8]
  half-life: 2.6 h
[13]
  EC50: 9 nM
[17]
  fraction unbound: 0.096
[9]
  hepatocyte CLint: 13 µL/min/1e6 cells
Cytochrome P450 2D6
  IC50: > 30000 nM
Cytochrome P450 2C9
  IC50: > 30000 nM
[10]
  Papp B→A at 10 µM: 20 ×10⁻⁶ cm/s
[18]
  solubility at 24 h: 3.8 µM (≈ 1.7 µg/mL)

## CC(C)c1nc(N2CCN(c3ncc(OCc4ccncc4C#N)cn3)CC2)no1
[11]
  IC50: 2720 nM
[14]
  EC50: 242 nM
[12]
  IC50: 12 nM
[13]
  EC50: 19 nM

## CC(C)c1nc(N2C3CCC2CN(c2ncc(OCc4ccncc4C#N)cn2)C3)no1
[11]
  IC50: 122 nM
[14]
  EC50: 45 nM
[12]
  IC50: 4 nM
[13]
  EC50: 11 nM
